Our source for the cytotoxicity values is ChEMBL document CHEMBL4513216, “Probing the Open Global Health Chemical Diversity Library for Multistage-Active Starting Points for Next-Generation Antimalarials” (ACS Infect Dis, 2020).

Molecules are shown by their SMILES.

The nature of this series: Toxicity liver stage against HepG2, at 10uM. The series is classed as cell-based. The arrangement: test concentration 10 uM, cell line HepG2-A16-CD81EGFP. Conditions: human, HepG2-A16-CD81EGFP cells; read-out: INHIBITION
A digest of the protocol: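 Uninfected HepG2-A16-CD81EGFP cells, 3 × 10^3 per well, 1536-well, plated on prespotted compound at 10 μM final, parasite-free screening media added to match infected plates; puromycin 10 μM positive, DMSO 0.5% negative; run in parallel with 48 h PbLuc assay at 37 °C, 5% CO2; viability by CellTiter-Glo luminescence, normalized to controls.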
Turning to `c1cc(CN2CCc3ncnc(C4CCOC4)c3CC2)ccn1` (stereo not drawn), the cytotoxicity at 10 µM is -0.703%.
Regarding `Cc1ccc(-c2cnnc(N3CCCC3c3nonc3C)n2)o1` (stereo not drawn), the cytotoxicity at 10 µM is 5.46%.
For the molecule `Cc1nc(CN2CC[C@H]3[C@@H]2CCC(=O)N3c2cnn(C)c2)cs1`, the cytotoxicity at 10 µM turned out to be 11.3%.
For `Cn1cc(C(NCCc2ccccn2)c2cccc(F)c2)cn1` (stereo not drawn), the cytotoxicity at 10 µM stood at 9.73%.
In the case of `CN1C[C@H]2CN(C(=O)c3ccc4c(c3)OCO4)CCN2C1=O`, the cytotoxicity at 10 µM was -0.434%.
With `Fc1cccc(N2CCCC3(CN(Cc4cccnc4)CCO3)C2)c1` (stereo not drawn), the cytotoxicity at 10 µM was -78.2%.
Regarding `Cc1ccccc1N1CCN(C(=O)c2cccnc2-n2cncn2)CC1`, the cytotoxicity at 10 µM came to 8.35%.
The value for `COc1ccc(N2CCC(N(C)C(C)C(=O)N(C)C)CC2)cc1` (stereo not drawn) was 11%.
With `CN1CCN(CCCNC(=O)C2CCCCC2)CC1`, the cytotoxicity at 10 µM is -1.82%.
In the case of `CCCc1ccc(S(=O)(=O)NC(=O)CCC2CCCO2)cc1` (stereo not drawn) it was -25.7%.
For the molecule `Cc1c(C)n(CC(O)CN2CCN(CCO)CC2)c2c(Cl)cccc12` (stereo not drawn), the cytotoxicity at 10 µM is -12.9%.
In the case of `Cn1ccnc1CN1CCN2C[C@H](OCc3cccnc3)C[C@H]2C1`, the cytotoxicity at 10 µM was -1.29%.
In the case of `COC(=O)CN(C(=O)c1ccc(-n2ccnc2)cc1)C1CC1` it was -5%; in that of `CCN(CC)C(=O)CNC(=O)c1ccc(-c2ccsc2)nc1C`, 22.9%.
`CCc1nccn1CCC(=O)N1CCN(c2ccccc2C)CC1C` (stereo not drawn): the cytotoxicity at 10 µM was 11%.
In the case of `CN1CC(c2ccccc2)CC12CCN(C(=O)c1c(Cl)cnn1C)CC2` (stereo not drawn) it was -17%.
On to `c1cc(-c2nnc([C@H]3CCNC3)o2)ccn1`, for which the cytotoxicity at 10 µM worked out at 4.82%.
Regarding `Cc1cc(C(=O)NCc2ccccn2)no1`, the cytotoxicity at 10 µM is -9.95%.
The value for `CCc1oc(C(=O)N[C@@H]2c3ccccc3C[C@@H]2O)cc1CN1CCCC1` was -5.65%; that for `CN(Cc1ccc(Cl)s1)C(=O)c1cccc(OCC(N)=O)c1` was -1.61%; that for `COCc1ncc(CN2CCC3(CCC(=O)N(CC(C)O)C3)CC2)cn1` (stereo not drawn) was -123%.
In the case of `O=C1CCc2cc(S(=O)(=O)NCc3cc4n(n3)CCNC4)ccc2N1` it was 3.28%; in that of `Cc1nc2cc(=O)[nH]n2c(C)c1CC(=O)Nc1cn[nH]c1`, 6.13%; in that of `CS(=O)(=O)NCc1cncc2c1CCN(C(=O)N1CCCC1)C2`, 12.8%.
In the case of `CS(=O)(=O)CCNCc1ccc(OCc2ccccn2)cc1` it was -128%.
Consider `CNC(=O)CN1CCCC(Cc2ccccc2OC)C1` (stereo not drawn), for which the cytotoxicity at 10 µM is -8.53%.
The value for `CC(NC(=O)C1CCCC1)c1nncn1C(C)C` (stereo not drawn) was 6.89%; that for `N#Cc1cccc(CN2CCn3cc(CNC(=O)C4CCC4)nc3C2)c1` was 14%.
Take `Cc1cc(C)n(CC(C)NC(=O)c2cc(C(C)C)on2)n1` (stereo not drawn): the cytotoxicity at 10 µM came out at 0.5%.
The value for `CC1CN(C)CCN1C(=O)Nc1nc(-c2ccco2)cs1` (stereo not drawn) was -5.02%; that for `CC(C)c1nccn1C1CCCN(C(=O)CCNS(C)(=O)=O)C1` (stereo not drawn) was -3.71%.
In the case of `Cc1nc(NC(=O)CCOCC(F)(F)F)ccc1Br`, the cytotoxicity at 10 µM was found to be 6.27%.
In the case of `Cc1nc(-c2cc(C(=O)O)co2)cs1` it was 3.39%; in that of `COc1ccc(OCCNCCn2cccn2)cc1`, 2.05%; in that of `Cc1cc(C(=O)N2CCCN(Cc3cnn(C)c3)CC2)no1`, -2.92%.
With `COc1ccc(OCc2nc(C(=O)NCCN3CCOCC3)co2)cc1`, the cytotoxicity at 10 µM worked out at 1.87%.
As to `CN(C)C1COC2(CCN(Cc3nccs3)CC2)C1` (stereo not drawn), the cytotoxicity at 10 µM is 2.02%.
In the case of `CN(Cc1ccc(Cl)s1)C(=O)NCc1nnc2n1CCC2` it was -5.36%; in that of `COCCN1CCN(Cc2cccc(OCC(N)=O)c2)CC1C` (stereo not drawn), 2.43%.
In the case of `CS(=O)(=O)N1CCN(Cc2c(O)ccc3oc4c(c23)CCCC4)CC1` it was 1.01%; in that of `COC(=O)N1CCCC(NC(=O)NCc2ccc(C)nc2)C1` (stereo not drawn), -4.73%.
In the case of `Cc1cc(N2CCC3(CCC(=O)N(CCO)C3)CC2)nc(N(C)C)n1` it was -4.78%.
`CCOc1ccc(CNC(C)c2cccc(S(=O)(=O)NC)c2)cc1` (stereo not drawn): the cytotoxicity at 10 µM came out at 16.1%.
The value for `Cc1cnn(CC2CCCN2CCCS(C)(=O)=O)c1` (stereo not drawn) was -8.18%; that for `O=C(NCc1ccccc1CO)Nc1ccc2c(c1)CCO2` was 11.4%; that for `O=C(C1CCN(c2ncnc3cccc(F)c23)CC1)N1CCCC1` was 3.76%.
On to `Cc1nccn1CC1CCCN1S(=O)(=O)Cc1ccc(F)cc1` (stereo not drawn), for which the cytotoxicity at 10 µM is -7.69%.
With `Cc1oc(-c2ccsc2)nc1CNC(C)Cn1cccn1` (stereo not drawn), the cytotoxicity at 10 µM was -9.81%.
Regarding `CCc1nsc(NC2CCOC3(CCCC3)C2)n1` (stereo not drawn), the cytotoxicity at 10 µM came to 13%.
On to `Cc1nc(C)n(CC2CCCN2Cc2nc(C3CC3)no2)n1` (stereo not drawn), for which the cytotoxicity at 10 µM was -12.5%.
The value for `O=C(Nc1ccccn1)NC(CCCO)c1ccccc1` (stereo not drawn) was 3.72%; that for `COc1cc(N2CCC(c3nccn3Cc3cccnc3)CC2)ncn1` was -4.4%; that for `CCOc1ccc(NC(=O)c2ccc(C#N)cc2C)cc1CO` was -4.12%.
For `CS(=O)(=O)N1CCCCCC1C1CCN(c2ncccn2)CC1` (stereo not drawn), the cytotoxicity at 10 µM was -7.98%.
`c1ccc2c(NCC3(N4CCOCC4)CCSC3)ncnc2c1` (stereo not drawn): the cytotoxicity at 10 µM is 57%.
Take `Cc1ccc2nc(C)cc(C(=O)NC(C)c3nnn[nH]3)c2c1` (stereo not drawn): the cytotoxicity at 10 µM worked out at 7.8%.
With `Cc1ccccc1C(CNc1ncnc2c1CCNCC2)N(C)C` (stereo not drawn), the cytotoxicity at 10 µM is 21.5%.
In the case of `CC(C)n1nc2c(cc1=O)CN(Cc1nc(-c3ccoc3)no1)CC2`, the cytotoxicity at 10 µM amounted to 10.2%.
With `COCc1nc(C(=O)N(Cc2ccccc2)CC(C)C(=O)O)cs1` (stereo not drawn), the cytotoxicity at 10 µM was 4%.
In the case of `CCc1onc(C)c1C(=O)N1CCN(c2ncc3c(n2)CCOC3)CC1` it was 0.0912%.
In the case of `CC(C)C(=O)N1CCN(C(=O)CCc2nnc(-c3ccccc3)o2)CC1` it was -4.66%; in that of `Cc1n[nH]cc1CNCC1(c2cccc(F)c2)CCOCC1`, 6.48%.
In the case of `O=C(NCC1CCCO1)c1cc(COc2ccccc2F)[nH]n1` (stereo not drawn) it was 10.8%; in that of `C/C(NC(=O)c1cccs1)=C1\C(=O)C[C@@H]2[C@H]1C2(C)C`, -1.18%; in that of `Cc1cccc(CN2CCC(n3cc(CCO)nn3)CC2)c1C`, 0.636%.
On to `COCCNC(=O)N1CCCC(COc2ccccc2)C1` (stereo not drawn), for which the cytotoxicity at 10 µM worked out at 0.186%.
The value for `NC(=O)C1CCCN1CCCc1ccc(Cl)cc1` (stereo not drawn) was 5.39%; that for `COc1cccc(CN(C)c2ncc(C(N)=O)cc2Cl)c1` was 2.53%; that for `COc1ccc(O)c(C(=O)NCC2CCCN(C3CCOCC3)C2)c1` (stereo not drawn) was -3.23%.
With `COc1cc(-c2n[nH]c(CN)n2)cc(OC)c1OC`, the cytotoxicity at 10 µM was determined as 2.45%.
`Cc1nc(N2CCN(C)CC2)ncc1C(=O)N1CC(C)(C)C(C)(O)C1` (stereo not drawn): the cytotoxicity at 10 µM amounted to 18.5%.
`Fc1cccc(-c2nnn3c2COCC(CNCc2nccs2)C3)c1` (stereo not drawn): the cytotoxicity at 10 µM was -112%.
The value for `CCS(=O)(=O)N1CCC2(CC1)COC(COc1cccnc1)C2` (stereo not drawn) was 10.6%; that for `O=C(CN1CCCS(=O)(=O)CC1)NCc1ccccc1F` was 3.76%.
Turning to `COc1cc(Oc2ccc(C#N)cn2)ccc1CN1CCCC1`, the cytotoxicity at 10 µM was 32.2%.
In the case of `Cc1cnc(C)c(-c2cc(O)c3c(c2)CN(c2nccs2)CCO3)n1` it was 1.08%.
The value for `CC(C)c1nccn1CCCNC(=O)c1ccc(-c2cccnc2)nc1` was -11.8%; that for `CCc1ccc(NS(=O)(=O)c2cc3c(c(C(=O)O)c2)OCCO3)cc1` was -13.9%; that for `CN1CCCC1c1ccc(C(=O)N2CCc3ccccc3C2)s1` (stereo not drawn) was 1.66%.
Regarding `CCC(C)C(=O)NCc1cccc(OCCN(C)C2CCOCC2)c1` (stereo not drawn), the cytotoxicity at 10 µM was -0.114%.
The value for `O=C(NCc1cccc(N2CC=CC2)c1)NC1CC1` was 9.34%; that for `CC(NC1(CNS(=O)(=O)N(C)C)CCCC1)c1ccccc1` (stereo not drawn) was -5.01%; that for `Cc1ccc(C(=O)NCCCS(=O)(=O)c2ccccc2)c(=O)[nH]1` was -4.97%.
With `COc1ccccc1CN(CC1CCCO1)C(=O)c1scnc1C` (stereo not drawn), the cytotoxicity at 10 µM turned out to be 2.01%.
The value for `Cc1ccc(-c2nc(CN3CCn4c(nnc4C4CC4)C3)no2)cc1` was -1.99%.
In the case of `CS(=O)(=O)N1CCC(c2nnc3ccc(C(=O)NC4CCC4)cn23)C1` (stereo not drawn) it was 3.6%; in that of `CCc1noc(C)c1C(=O)N1CCCC1Cn1nc(C)cc1C` (stereo not drawn), -5.48%; in that of `CC(C)CN1C(=O)CC[C@H]2CN(C(=O)c3ncc[nH]3)CC[C@H]21`, 5.09%.
`CCc1cnc(N2CCC(=O)N(CC3CC3)C(C(C)C)C2)nc1` (stereo not drawn): the cytotoxicity at 10 µM is -6.28%.
The value for `CC(=O)Nc1nc(C(=O)NC(C)c2ccc(C#N)cc2)cs1` (stereo not drawn) was -10.5%.
Turning to `CCOCC1CN(S(=O)(=O)c2ccccc2)Cc2nccn2C1` (stereo not drawn), the cytotoxicity at 10 µM is -112%.
In the case of `COc1ccccc1CC(=O)N1CCCC(n2nc(C)nc2C)C1` (stereo not drawn) it was -4.47%; in that of `CN(C)c1ccc(CC(=O)N2CCOCC(O)C2)cc1` (stereo not drawn), 13.3%; in that of `CCn1cc2c(n1)C(COC)CN(Cc1ccccn1)C2` (stereo not drawn), -3.73%.
In the case of `Cn1cc(N2CCC3(CCN(C(=O)c4cccn4C)C3)C2=O)cn1` (stereo not drawn) it was 2.93%; in that of `CC(C)NC(=O)C1CCc2nnc(CNC(=O)c3cccnc3)n21` (stereo not drawn), 6.94%.
On to `COc1ccc(-c2noc([C@@H](C)NS(=O)(=O)CC(C)C)c2C(=O)O)cc1`, for which the cytotoxicity at 10 µM is -5.23%.
Turning to `CC(NS(=O)(=O)CCCC#N)c1cccc(-n2cccn2)c1` (stereo not drawn), the cytotoxicity at 10 µM was found to be 1.42%.
